Key:
L363 cells = assay: Cell viability; assay type: cell-based, Human; settings: L363, 72 h treatment, four replicates ± SEM
Method in brief: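 MTS viability run in quadruplicate at the stated times and doses. Lines were grown in RPMI-1640 with 2 mM L-glutamine, 10% FBS and penicillin/streptomycin at 37 °C, 5% CO2. MTS reagent was added directly for 90 min at 37 °C. Formazan absorbance was read at 500 nm. Viability was normalised to DMSO-treated wells.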

several other cell lines = settings: literature values across several other cell lines ref 33, 34; cited from earlier work

**Q.** For `CN(C)c1ccc(Nc2c3ccc(NC(=O)CCN4CCCC4)cc3nc3cc(NC(=O)CCN4CCCC4)ccc23)cc1` [BRACO-19], which IC50 (L363 cells) is on record?
**A.** 15.3 ± 4.3 µM

**Q.** What about the IC50 (several other cell lines) of the same compound?
**A.** 1 to 13 µM

From publication PMC4719142 (ACS Chemical Biology, 2015)
